Screening data: PubChem, Johns Hopkins Ion Channel Center
Compounds with a hit are over-represented: about 3.5% of the library has one in this group of screens.
MrgX1 ag = human MrgX1 receptor agonism, primary screen; MrgX1-HEK293 cells, Fluo-4 calcium fluorescence, agonist mode; stronger effect = higher value; Q96LB2; B-score at 10 µM; 310,000 compounds, 0.44% hits;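 active = calcium response B-score plate-corrected fluorescence ratio at least 3 library SD, with starting fluorescence B-score inside 5 SD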
Target sequence (Q96LB2 whole entry, looked up): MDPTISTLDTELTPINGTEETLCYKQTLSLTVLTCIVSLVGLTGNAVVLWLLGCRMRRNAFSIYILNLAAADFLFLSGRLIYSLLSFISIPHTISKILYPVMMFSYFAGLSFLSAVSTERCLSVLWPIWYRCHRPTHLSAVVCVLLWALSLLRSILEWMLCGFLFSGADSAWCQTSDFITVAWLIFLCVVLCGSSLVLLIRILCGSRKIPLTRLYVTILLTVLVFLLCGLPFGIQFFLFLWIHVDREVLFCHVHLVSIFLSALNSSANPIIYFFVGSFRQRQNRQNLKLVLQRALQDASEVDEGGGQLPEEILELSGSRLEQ
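Test system: Stable human MrgX1 HEK293 cell line | Schedule: Overnight plating before 1 h dye loading | Read-out basis: Baseline-normalised fluorescence change ratio, B-scored | Detection: Kinetic calcium dye fluorescence, Fluo-4 NW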
MrgX1 antagonist = human MrgX1 receptor antagonism, primary screen; Q96LB2; MRGX1-HEK293 calcium flux, Fluo-4, BAM8-22 antagonism; stronger effect = lower value; B-score at 10 µM; 310,000 compounds, 1.3% hits;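 active = calcium-response B-score plate-corrected more than 3 library SD below zero, starting fluorescence within 5 deviations, no agonist response on first addition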;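 note: peak minus trough fluorescence over baseline after final BAM8-22 challenge near maximal dose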
RGS4 act = RGS4 potentiation or activation | B-score at 10 µM | HEK293 M3R/inducible RGS4, carbachol calcium flux Fluo4; stronger effect = lower value | 310,000 compounds, 0.92% hits;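 active = B-score of the integrated calcium signal more than 4 SD below the library mean, with starting fluorescence not abnormally high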;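 note: negative B-score means reduced calcium response which marks RGS4 activation or potentiation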
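Detection: kinetic calcium fluorescence imaging with Fluo4-AM dye, 2 µM / Material: HEK293 cells with stable M3R and inducible RGS4 / Schedule: recording 10 s baseline at 1 Hz, 100 s post-agonist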
MrgX1 PAM = allosterically activates human MrgX1 receptor signaling. Q96LB2. MrgX1-HEK293, Fluo-4 calcium flux, FDSS; stronger effect = higher value. B-score at 10 µM. 310,000 compounds, 0.63% hits. AID 588675;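 active = plate-corrected calcium response at least 3 library SD above typical, normal starting fluorescence, not activating the receptor alone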;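 note: compound read alongside a low EC10 to EC30 dose of BAM8-22 agonist; peak minus trough fluorescence over baseline measured at the second addition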
RGS4 inh = inhibitors of human RGS4; P49798; HEK293 M3R/RGS4 inducible, Fluo-4 calcium flux; stronger effect = higher value; triggered by carbachol at its EC20; B-score at 10 µM; 310,000 compounds, 0.45% hits; AID 463165;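 active = B-score, a plate-corrected calcium signal, over three deviations above library mean, with baseline fluorescence within five deviations of library mean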;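 note: RGS4 expression induced by doxycycline in cells with stable M3 receptor; B-score is computed from the integrated fluorescence ratio over baseline after carbachol; higher B-score means a larger calcium signal and so more RGS4 inhibition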
Target sequence (P49798 whole entry, looked up): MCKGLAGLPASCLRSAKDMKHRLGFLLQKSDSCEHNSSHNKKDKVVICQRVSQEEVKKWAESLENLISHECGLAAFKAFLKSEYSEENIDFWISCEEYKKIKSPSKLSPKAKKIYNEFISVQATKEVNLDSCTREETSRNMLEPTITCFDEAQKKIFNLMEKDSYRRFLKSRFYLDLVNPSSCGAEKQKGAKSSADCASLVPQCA
Starred values were filed as active, the others as inactive; i = inactive; nt = no result given.

SMILES	MrgX1 ag	MrgX1 antagonist	RGS4 act	MrgX1 PAM	RGS4 inh
Cc1cc(C)cc(N(CCC#N)C(=O)COC(=O)c2ccccc2SCC(=O)N2CCCC2)c1	i	i	-7.1*	i	i
Cc1ccc(C)c(NC(=O)CSc2nnc(-c3cc(C)[nH]n3)n2N)c1	i	i	i	i	i
COc1ccc([N+](=O)[O-])cc1NC(=O)c1ccccc1N(C)S(C)(=O)=O	i	i	i	7*	i
O=C(Cc1ccc(Cl)cc1)N1CCN(C(=O)c2ccco2)CC1	i	i	i	i	i
Cn1c(=O)c2c(nc(SCC(=O)c3ccccc3F)n2C)n(C)c1=O	i	-7*	i	i	i
O=C(CC1Sc2ccccc2NC1=O)Nc1cccnc1 (stereo unspecified)	i	i	i	i	i
COCCNC(=O)c1cccc(OC2CCN(Cc3ccccc3OCCO)CC2)c1	i	i	i	i	i
COc1ccc(OC)c(S(=O)(=O)n2ccc(C)n2)c1	i	i	i	i	i
CC(C)c1nnc(NC(=O)CS(=O)(=O)c2ccccc2)s1	i	i	i	i	i
CC(=O)N(C)c1cccc(-c2ccc3nnc(C)n3n2)c1	i	i	i	i	i
CSc1nnc2c(n1)[nH]c1c(C)cccc12	i	-4.7*	i	i	i
CCCCN(C)CC(O)Cn1cc(/C=C/C(=O)c2ccc(C)cc2)c2ccccc21 (stereo unspecified)	i	-5.4*	i	i	i
COC(=O)C1=CN(C2CC2)C=C(C(=O)OC)C1c1ccc(C(F)(F)F)cc1	i	-6.6*	i	i	i
COc1ccccc1N(CC(=O)NCc1ccc(F)cc1)C(=O)CCC(=O)Nc1nccs1	i	i	i	i	i
O=C(CCC(=O)c1ccccc1)Nc1ccccc1OC(F)F	i	i	i	i	i
Cc1ccc(NC(=O)c2ccc3nc(N4CCOCC4)sc3c2)c(Cl)c1	i	i	i	i	i
CCCCC[C@H](O)/C=C/[C@H]1[C@H](O)CC(=O)[C@@H]1CCCCCCC(=O)O	30*	i	i	i	6.4*
Cc1cc2c(cc1S(=O)(=O)CCC(=O)NC1CCCCC1C)OCC(=O)N2 (stereo unspecified)	i	i	i	i	i
CCCCN(CCCC)c1ccc(C(=O)c2ccccc2C(=O)O)c(O)c1	42*	i	i	i	i
COc1ccc(-c2csc3ncnc(N4CCN(S(=O)(=O)c5ccc(C(C)=O)cc5)CC4)c23)cc1	i	i	-7*	i	i
COc1cccc(-c2cc(C(=O)N3CCN(c4ncccn4)CC3)c3ccccc3n2)c1	i	i	-7*	i	i
CC1=NOC(=O)/C1=C/c1ccc(N(C)C)cc1	46*	i	i	i	i
CCCCCCCN1CCN=C1Nc1ccccc1	i	i	nt	i	nt
Clc1ccccc1C1CC(c2ccccc2)=Nc2ccccc2N1 (stereo unspecified)	i	i	-7.4*	i	i
CCOC(=O)C1(Cc2ccccc2C(F)(F)F)CCN(C2CCN(C(C)C)CC2)CC1	i	i	i	i	i
SMILES	MrgX1 ag	MrgX1 antagonist	RGS4 act	MrgX1 PAM	RGS4 inh
O=C(NCCc1ccccc1)C(=O)NCCC1CCCCN1S(=O)(=O)c1cccs1 (stereo unspecified)	i	i	i	i	i
CC(NC(=O)C(=O)N1CCCCC1)C(c1cccs1)N1CCN(c2ccccc2)CC1 (stereo unspecified)	i	i	i	i	i
O=C(CS(=O)(=O)Cc1ccccc1)Nc1nc2c(s1)CCCC2	i	i	i	i	i
CCc1ccc(NC(=O)CC2C(=O)N(c3ccc(C)cc3)C(=O)N2CCc2ccncc2)cc1 (stereo unspecified)	i	i	i	i	i
O=C(NCC1CCCO1)/C(=C/c1ccccc1)NC(=O)c1ccccc1 (stereo unspecified)	i	i	i	i	i
Cc1c(Br)c([N+](=O)[O-])nn1CC(=O)NCCc1c[nH]c2ccccc12	i	-5*	i	i	i
O=C(NCC1CCCO1)/C(=C\c1cccc([N+](=O)[O-])c1)NC(=O)c1ccccc1 (stereo unspecified)	i	-5.7*	i	i	i
O=C(O)c1ccc(CNC(=O)c2ccc3c(c2)C(=O)N(Cc2cccnc2)C3=O)cc1	i	-4.9*	i	i	i
Cc1c(C)c(C)c(CO/N=C/c2cccs2)c(C)c1C	i	i	i	8.2*	i
CCN(CC)c1ccc(/C=C2/C(=O)ON=C2C)cc1	57*	i	i	i	i
Cc1ccccc1CN(C)C(=O)CNC(=O)c1ccc2ccccc2c1	i	i	i	i	i
COc1ccc(CC(=O)NC(C)(C)C)cc1S(=O)(=O)N1CCOCC1	i	i	i	i	i
CC12COC3(C(N)=O)CC1CCC32C (stereo unspecified)	i	i	i	i	i
CCN(Cc1ccc(C#CCCO)cc1)CC1CCCN(CCc2cccc(OC)c2)C1 (stereo unspecified)	i	i	-7*	i	i
O=C(c1ccccc1)c1c2c(cc3sc4ccccc4[n+]13)-c1cccc3cccc-2c13	i	-8.8*	nt	i	nt
COc1ccc(CNC(=O)C2CCC(CNc3nc(=S)[nH]c4ccccc34)CC2)cc1 (stereo unspecified)	i	i	i	12*	i
CCOC(=O)c1cc2c(ccn2C)n1CC(=O)N(Cc1ccccc1)c1ccccc1	i	i	i	i	i
OC(C#CCN1CCCCC1)(c1ccccc1)c1ccccc1	i	i	i	i	i
CC(=O)N1c2ccc(S(=O)(=O)N3CCC(C(=O)N4CCN(c5ccccc5F)CC4)CC3)cc2CC1C (stereo unspecified)	i	i	i	i	i
CC(C)(C)C(=O)NC1CCN(CC(=O)Nc2ccc3c(c2)OCO3)CC1	i	i	i	i	i
COCCCn1c(SCC(=O)OC2CCCCC2)nnc1-c1cccs1	i	-5.8*	i	i	i
CCCCCCCCC(=O)N/N=C/c1ccccn1	i	i	i	i	i
Clc1ccccc1C1=CC(c2ccco2)n2ncnc2N1 (stereo unspecified)	29*	i	i	i	i
CCn1ccnc1CN(C)C(=O)c1cc(COc2ccccc2SC)on1	i	i	-7.6*	i	i
CCOC(=O)c1c(C)[nH]c(C2=NNC(=Nc3cccc(Cl)c3)SC2)c1C	i	i	i	22*	i
